In ChEMBL document CHEMBL4145444, “Investigating the structure-activity relationships of N'-[(5-nitrofuran-2-yl) methylene] substituted hydrazides against Trypanosoma cruzi to design novel active compounds” (Eur J Med Chem, 2018):
Active and inactive are the calls of the source. The calls are words filed in the database; no cut-off is given here.

What was measured:
Trypanosoma cruzi [1] = experiment: Antitrypanosomal activity against Trypanosoma cruzi Colombiana Tc1 epimastigotes measured after 72 hrs; format: functional, organism-based; settings: for IC50: Trypanosoma cruzi, Colombiana, 72 h
Outline: (§1)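 Exponentially growing epimastigotes (1.0*10^7 parasites/mL) cultured in LIT-FCS medium with compound from 0.4 to 300.0 µM, added from DMSO stock (DMSO ≤1.0%), 72 h at 28 °C. Viable parasites read by absorbance at 562 nm. PGI computed against untreated culture after subtracting compound/medium blanks. IC50 from sigmoid dose-response fit using at least six concentrations. Triplicates, at least two independent experiments.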

Trypanosoma cruzi [2] = experiment: Antitrypanosomal activity against Trypanosoma cruzi Silvio X10 cl1 Tc1 epimastigotes measured after 72 hrs; format: functional, organism-based; settings: for IC50: Trypanosoma cruzi, Silvio X10 cl1, 72 h
Outline: as §1, with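 “°C.” for “°C. Viable parasites read by absorbance at 562 nm.”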

Trypanosoma cruzi [3] = experiment: Antitrypanosomal activity Trypanosoma cruzi Y Tc2 epimastigotes measured after 72 hrs; format: functional, organism-based; settings: for IC50: Trypanosoma cruzi, Y, 72 h; outline: as §1
Trypanosoma cruzi [4] = experiment: Antitrypanosomal activity Trypanosoma cruzi Bug 2149 cl10 Tc5 epimastigotes measured after 72 hrs; format: functional, organism-based; settings: for IC50: Trypanosoma cruzi, Bug 2149 cl10, CL1-0, 72 h
Outline: as §1, with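 “°C.” for “°C. Viable parasites read by absorbance at 562 nm.”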

Trypanosoma cruzi [5] = experiment: Antitrypanosomal activity against Trypanosoma cruzi Colombiana Tc1 trypamastigotes infected in monkey LLC-MK2 cells assessed as inhibition of parasite viability by measuring motility at 1 uM after 20 hrs by light microscopic method relative to control; format: functional; settings: LLC-MK2, 20 h
Outline: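 Colombiana trypomastigotes, centrifuged at 7,000 rpm at 4 °C, resuspended at 10^6/mL in DME with 2% FCS. Exposed to 1 μM compound, 0.5% DMSO final, 20 h at 37 °C, 5% CO2. Viability judged by motility under light microscope. Live parasites counted in a Neubauer chamber. % inhibition relative to drug-free control. Two independent experiments.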

Trypanosoma cruzi [6] = experiment: Antitrypanosomal activity against Trypanosoma cruzi Y Tc2 amastigotes infected in human U2OS cells after 72 hrs by Draq5 staining based HCS analysis; format: functional, organism-based
Outline: (§2)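 U2OS cells (700/well, high-glucose DME, 10% FBS) seeded and incubated 24 h. Then infected with 2,800 Y-strain trypomastigotes harvested from LLC-MK2 cells. On day 3, 14-point 2-fold dilutions added, top 200 μM, 1% DMSO, 72 h. Fixed in 4% PFA, Draq5 stained, imaged at 20x. Infection ratio normalized to DMSO-mock infected and uninfected controls. IC50 by sigmoidal variable-slope fit. Doublets, duplicate experiments.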

[7] = Cytotoxicity against human U2OS cells assessed as reduction in cell viability; format: cell-based
[8] = Selectivity index, ratio of CC50 for cytotoxicity against human U2OS cells to IC50 for Trypanosoma cruzi Y Tc2 amastigotes infected in human U2OS cells; format: toxicity, cell-based; settings: read-out: Ratio CC50/IC50
Outline: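 Ratio of U2OS CC50 to Y-strain amastigote IC50, both from the same 72 h Draq5-stained HCS assay in infected U2OS cells (2-fold series up to 200 μM, 1% DMSO).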

Trypanosoma cruzi [9] = experiment: Antitrypanosomal activity against Trypanosoma cruzi Y Tc2 amastigotes infected in human U2OS cells up to 200 uM after 72 hrs by Draq5 staining based HCS analysis relative to control; format: functional; outline: as §2
Trypanosoma cruzi [10] = experiment: Antitrypanosomal activity against Trypanosoma cruzi Y Tc2 amastigotes infected in human U2OS cells at 1.56 uM after 72 hrs by Draq5 staining based HCS analysis; format: functional, organism-based
Trypanosoma cruzi [11] = experiment: Antitrypanosomal activity against Trypanosoma cruzi Y Tc2 amastigotes infected in human U2OS cells at 0.39 uM after 72 hrs by Draq5 staining based HCS analysis; format: functional, organism-based
U2OS = experiment: Cytotoxicity against human U2OS cells assessed as effect on cell morphology at 1.56 uM after 72 hrs by HCS analysis; format: cell-based
Trypanosoma cruzi [12] = experiment: Potency index, ratio of benznidazole IC50 to compound IC50 for antitrypanosomal activity against Trypanosoma cruzi Y Tc2 amastigotes infected in human U2OS cells; format: functional
Trypanosoma cruzi [13] = experiment: Potency index, ratio of benznidazole IC50 to compound IC50 for antitrypanosomal activity against Trypanosoma cruzi Colombiana Tc1 epimastigotes; format: functional

| log1/IC50 (Trypanosoma cruzi [3]) | IC50 (Trypanosoma cruzi [3]) | IC50 (Trypanosoma cruzi [6]) | SMILES | log1/IC50 (Trypanosoma cruzi [1]) | IC50 (Trypanosoma cruzi [1]) | log1/IC50 (Trypanosoma cruzi [2]) | IC50 (Trypanosoma cruzi [2]) | log1/IC50 (Trypanosoma cruzi [4]) | IC50 (Trypanosoma cruzi [4]) | inhibition at 1 µM (Trypanosoma cruzi [5]) | CC50 [7] | selectivity ratio [8] | Emax (Trypanosoma cruzi [9]) | Activity (Trypanosoma cruzi [10]) | Activity (Trypanosoma cruzi [11]) | Activity (U2OS) | Ratio IC50 (Trypanosoma cruzi [12]) | Ratio IC50 (Trypanosoma cruzi [13]) |
| --- | --- | --- | --- | --- | --- | --- | --- | --- | --- | --- | --- | --- | --- | --- | --- | --- | --- | --- |
| 5.86 | 1370 nM | 820 nM | CCCCCCCc1ccc(C(=O)N/N=C/c2ccc([N+](=O)[O-])o2)cc1 | 5.98 | 1050 nM | 5.7 | 1980 nM | 6.17 | 670 nM | 98.5% | > 200000 nM | > 244 | 103% | Active | inactive | Non-Toxic | 70 |  |
| 5.83 | 1470 nM | 880 nM | CCCCCCCOc1ccc(C(=O)N/N=C/c2ccc([N+](=O)[O-])o2)cc1 | 5.96 | 1090 nM | 5.7 | 1990 nM | 6.07 | 850 nM | 98.5% | > 200000 nM | > 227 | 98.3% |  |  |  | 70 |  |
| 5.59 | 2550 nM | 960 nM | CCCCCc1ccc(C(=O)N/N=C/c2ccc([N+](=O)[O-])o2)cc1 | 5.75 | 1760 nM | 5.42 | 3770 nM | 5.7 | 1990 nM | 98.5% | > 200000 nM | > 208 | 104% |  |  |  | 70 |  |
| 5.03 | 9280 nM |  | CCOC(=O)N/N=C/c1ccc([N+](=O)[O-])o1 | 5.15 | 7070 nM | 4.95 | 11300 nM | 5.16 | 6920 nM |  |  |  |  |  |  |  |  | 25 - 30 |
| 5.6 | 2500 nM | 1660 nM | CCCCCC1CCC(C(=O)N/N=C/c2ccc([N+](=O)[O-])o2)CC1 (configuration not stated) | 5.83 | 1470 nM | 5.64 | 2300 nM | 5.9 | 1270 nM | 98.5% | > 200000 nM | > 120 | 103% |  |  |  |  |  |
